Measured values taken from the EternaBench riboswitch data.

Tested on: MS2 coat protein
Experiment: apparent Kd, MS2 coat protein; higher = weaker binding; RNA-MaP array; FMN 200 µM where present
Method in brief: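 The apparent Kd comes from binding curves fitted cluster by cluster, filtered, and summarised as a median. Those curves followed SNAP-549-labelled MS2 coat protein from 0.7 or 1.5 nM, doubling to 3 µM, on Illumina sequencing-chip clusters where stalled E. coli RNA polymerase had transcribed the designs, without and then with constant ligand. The buffer was 100 mM Tris-HCl pH 7.5, 80 mM KCl, 4 mM MgCl2, BSA, DTT, yeast tRNA and Tween-20, and green signal was normalised to red-channel RNA signal and control-cluster median Fmax.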

[1] = designed as: ON switch for flavin mononucleotide, no ligand
[2] = ligand present: flavin mononucleotide, designed as: ON switch for flavin mononucleotide
[3] = designed as: OFF switch for flavin mononucleotide, no ligand
[4] = ligand present: flavin mononucleotide, designed as: OFF switch for flavin mononucleotide

Sequence	apparent Kd [1]	apparent Kd [2]	apparent Kd [3]	apparent Kd [4]
GCAAUAGCAUGAGGAUAUGCUGGAGUUUAGACAGCAGAAGGCAUGUCAUAAGACAUGAGGAUCACCCAUGUAAUUACAAUAGCA	57.8 nM	10.4 nM		
UGGACUGGGCAGAAGGGACAUGAGGAUCACCCAUGUCUUGGGCUACUUCAGUCAGGAUAUGCCCGUUGAAUAUCCGUGCAUCAA			10.2 nM	52.6 nM
AUCUACCUAGGAUAUACAUGAGGAUCACCCAUGUACAGUUUCAACUAGGGAAACACACGUAGAAGGAGGUAGAU			13.6 nM	32.6 nM
CCAUGGCUGUGAGGAUAUGUCUGACAAAGUCAGACAGAAGGCACAUGAGGAUCACCCAUGUGAAAACACCAACAAAAGCCAUGG			5.93 nM	6.9 nM
GGAUAGGACAGAGGAUAUACGGCUAGGAGAUACUAGCCACUAUUCCUCACAUGAGGAUCACCCAUGUAGAAGGCUGUCCUAUCG			16.9 nM	109 nM
GCAUGCAUAGCGAUAUGAUCGAGAGAUCAUGUCGCUAAAUUUAGAAGGACAUGAGGAUCACCCAUGUAGGAUAUGGGAGCAUGU	92.1 nM	15.4 nM		
UUCGGACUAUCAGGAUAUGGUGUAGCCUAGUAAAGGACAUGAGGAUCACCCAUGUACCAUUGGUACCAGAAGGGAUGAUCCUAC	29.9 nM	24.9 nM		
AAUUUACAGGGAGGAUAUACAUGAGGAUCACCCAUGUAAUCAUAUGAUAUUUUUUUUGUAUGAGUGUAGAAGGCCCAAAUAACA			9.27 nM	11.4 nM
GGUCCACAUGAGGAUCACCCAUGUUAGGAUAUCUCGUCCGAGCAGUUAUGGGCCGGGCAGAGAAGGAAUGUGAA			30.3 nM	26.6 nM
GCACUUACGUUAGGAUAUGGAUCGGAAAACGAUCCAGAAGGAAUAUGGGAACAUGAGGAUCACCCAUGUUCCUCAGACAAGUGC	67.7 nM	35.1 nM		
GGCUCUAGAGGAUAUACAAACUGAUCCUCAGAGCGCCGGCUACAUGAGGAUCACCCAUGUAGAAGGUUGGAGUC			15.6 nM	13.1 nM
AUUAUUUAUAGUUAUUUUUAUUUUACAGAAGGUGAAUUAUUUACAUGAGGAUCACCCAUGUUCUUCAAGGAUAUGUUGUUAUAC	49.4 nM	22.1 nM		
CGCCAUUUAACAACGGCGCGGUCGAGAAGGGUACAUGAGGAUCACCCAUGUCACGUUCCUCCUGUACAGGAUAUCGUACGGGUA			67 nM	146 nM
UCUCUUCUGUAGAAGGCCCGACUUGUGAAGACAACAAUGCUAUAGAAGUAGGGAGGAUAUACAUGAGGAUCACCCAUGUAGGAA			11.6 nM	29.3 nM
UGGUACUAGGGAGGAUAUGGGAAGAUACAUGAGGAUCACCCAUGUUUAAGAAUGCCGAGAGGCAACUAGAAGGCCCUAAUACCU	400 nM	19.1 nM		
AUCAGCUCGUCAGGAUAUACGUCACUGCGUCAGCAGAGUGGUAAGAUCACAUGAGGAUCACCCAUGUAGAAGGGACGAGCUGAU			39.5 nM	421 nM
GACAUGAGGAUCACCCAUGUCCCUCCAGAAGGCUGGCGCGCGAAACCUAAAUCAGUUCCGGGCACAGAGGAUAUGGGCGGUUGG	164 nM	34.3 nM		
CUGAUGUUAGGAUAUCAGGUUGCGCGCGAAGGCGCGCGGCAUGAGAAGGAACAUGAGGAUCACCCAUGUGACGA			39.7 nM	148 nM
AAAUAACUAGGAUAUCGAGGCACAGACAUGAGGAUCACCCAUGUGUGGUCUUCGUGCUUACGAGAAGGAGUACGGC			672 nM	274 nM
UUUUAACAUGAGGAUCACCCAUGUGAGGAUAUCGAAAUUUAUAUUAAUAUUUUUAAAUCGAGAAGGCACAUUUU			121 nM	109 nM
GUGAAGAUAGCAGGAUAUUUAUUUCCUACAUGAGGAUCACCCAUGUAGGUGAUCAGCCGAGUAAAGGAGAAGGGCUAUCUUUAC	30.9 nM	21.3 nM		
